Assay results as given in ChEMBL document CHEMBL4765234 (J Med Chem, 2016).
Activity calls are given as the source filed them. The rule behind the calls is not given here.

Legend:
[1] = target: T1, Free fatty acid receptor 1 (Homo sapiens, UniProt O14842); assay: Agonist activity at human recombinant full length GPR40 overexpressed in human HEK293 cells assessed as increase in inositol phosphate accumulation in presence of terbium cryptate-labeled anti IP1/d2-labelled IP1 measured after 120 mins by HTRF assay; format: functional, cell-based
Method in brief: (§1)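 HEK293 hGPR40 cells (20K/well) were cultured overnight, washed, and held in IP1 stimulation buffer. IP-1 was measured by competitive HTRF immunoassay with terbium cryptate anti-IP1 mAb and d2-labelled IP1.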

[2] = target: Free fatty acid receptor 1 (Rattus norvegicus, UniProt Q8K3T4); assay: Agonist activity at Prolink-tagged rat GPR40 fused with EA-tagged beta-arrestin expressed in human U2OS cells assessed as induction of beta-arrestin recruitment measured after 90 mins by beta-galactosidase based PathHunter assay; format: cell-based
Method in brief: (§2)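 PathHunter β-gal complementation. Cells were incubated overnight at 5000/well in medium with 1% heat-inactivated FBS. Compound was added as a 20-point 2-fold series from a top final of 100 μM (1% DMSO) for 90 min at 37 °C, followed by detection reagents and chemiluminescence read after 1 h at rt.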

[3] = target: T1, Free fatty acid receptor 1; assay: Displacement of [3H]-TAK-875 from human recombinant full-length GPR40 expressed in human HEK293 cell membrane incubated for 2 hrs by solid scintillation counting method; format: cell membranes
[4] = target: T1, Free fatty acid receptor 1; assay: Agonist activity at human recombinant full length GPR40 overexpressed in human HEK293 cells assessed as increase in inositol phosphate accumulation in presence of terbium cryptate-labeled anti IP1/d2-labelled IP1 measured after 120 mins by HTRF assay relative to AMG837; format: functional, cell-based; conditions: filed as agonist; method in brief: as §1
[5] = target: T1, Free fatty acid receptor 1; assay: Agonist activity at human recombinant full-length Prolink-tagged GPR40 fused with EA-tagged beta-arrestin expressed in human HEK293 cells assessed as induction of beta-arrestin recruitment measured after 90 mins by beta-galactosidase based PathHunter assay relative to control; format: cell-based; conditions: filed as agonist; method in brief: as §2
[6] = target: T2, Peroxisome proliferator-activated receptor alpha (Homo sapiens) (UniProt Q07869); assay: Displacement of [3H]-[…] from PPARalpha (unknown origin) expressed in baculovirus infected Sf9 insect cells upto 30 uM measured after 10 hrs by microbeta scintillation counting analysis; conditions: dose microM <=30, time 10.0 hrs
T2 sequence (whole entry): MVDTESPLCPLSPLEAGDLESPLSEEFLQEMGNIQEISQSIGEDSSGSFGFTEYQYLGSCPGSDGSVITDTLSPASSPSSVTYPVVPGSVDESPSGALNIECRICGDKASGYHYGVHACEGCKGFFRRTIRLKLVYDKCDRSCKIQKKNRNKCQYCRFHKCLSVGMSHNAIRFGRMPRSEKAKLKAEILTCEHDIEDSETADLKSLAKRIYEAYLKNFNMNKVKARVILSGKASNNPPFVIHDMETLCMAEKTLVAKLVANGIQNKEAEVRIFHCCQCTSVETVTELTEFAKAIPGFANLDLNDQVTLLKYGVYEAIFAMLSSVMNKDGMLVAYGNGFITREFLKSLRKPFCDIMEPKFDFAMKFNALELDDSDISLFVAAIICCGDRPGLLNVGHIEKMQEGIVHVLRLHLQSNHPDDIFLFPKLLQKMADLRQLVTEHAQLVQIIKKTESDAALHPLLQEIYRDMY
Method in brief: (§3)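 Scintillation proximity assay. Sf9 lysates with baculovirus-expressed PPARα (0.3 μg), PPARδ (0.5 μg) or PPARγ (1.25 μg), each with RXRα, were bound via biotinylated DR2 oligo (0.126 nM) to streptavidin yttrium silicate beads. Buffer was HEPES pH 7.8 with KCl, MgCl2, DTT, CHAPS, 14% glycerol and salmon sperm DNA. A 3H reference agonist ligand was used, with 11 compound concentrations, for 10 h. Nonspecific binding was defined with 10000 nM unlabeled reference. Ki was derived from IC50.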

[7] = target: T3, Peroxisome proliferator-activated receptor gamma (Homo sapiens) (UniProt P37231); assay: Displacement of [3H]-[…] from PPARgamma (unknown origin) expressed in baculovirus infected Sf9 insect cells upto 30 uM measured after 10 hrs by microbeta scintillation counting analysis; conditions: dose microM <=30, time 10.0 hrs; method in brief: as §3
T3 sequence (whole entry): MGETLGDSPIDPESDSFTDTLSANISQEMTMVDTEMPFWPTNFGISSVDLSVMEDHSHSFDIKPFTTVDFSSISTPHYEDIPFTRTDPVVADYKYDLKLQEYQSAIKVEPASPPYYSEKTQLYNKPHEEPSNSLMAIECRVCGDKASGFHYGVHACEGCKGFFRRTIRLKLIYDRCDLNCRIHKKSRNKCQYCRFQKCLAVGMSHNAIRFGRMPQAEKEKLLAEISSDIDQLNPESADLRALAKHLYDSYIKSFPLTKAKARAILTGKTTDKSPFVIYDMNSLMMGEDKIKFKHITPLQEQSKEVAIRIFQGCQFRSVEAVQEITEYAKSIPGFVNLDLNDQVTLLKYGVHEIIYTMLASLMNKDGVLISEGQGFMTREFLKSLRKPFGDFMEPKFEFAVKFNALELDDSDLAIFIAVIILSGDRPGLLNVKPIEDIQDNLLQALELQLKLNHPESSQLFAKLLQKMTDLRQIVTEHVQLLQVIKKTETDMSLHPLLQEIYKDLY

[8] = target: T4, Peroxisome proliferator-activated receptor delta (Homo sapiens) (UniProt Q03181); assay: Displacement of [3H]-[…] from PPARdelta (unknown origin) expressed in baculovirus infected Sf9 insect cells upto 30 uM measured after 10 hrs by microbeta scintillation counting analysis; conditions: dose microM <=30, time 10.0 hrs; method in brief: as §3
T4 sequence (whole entry): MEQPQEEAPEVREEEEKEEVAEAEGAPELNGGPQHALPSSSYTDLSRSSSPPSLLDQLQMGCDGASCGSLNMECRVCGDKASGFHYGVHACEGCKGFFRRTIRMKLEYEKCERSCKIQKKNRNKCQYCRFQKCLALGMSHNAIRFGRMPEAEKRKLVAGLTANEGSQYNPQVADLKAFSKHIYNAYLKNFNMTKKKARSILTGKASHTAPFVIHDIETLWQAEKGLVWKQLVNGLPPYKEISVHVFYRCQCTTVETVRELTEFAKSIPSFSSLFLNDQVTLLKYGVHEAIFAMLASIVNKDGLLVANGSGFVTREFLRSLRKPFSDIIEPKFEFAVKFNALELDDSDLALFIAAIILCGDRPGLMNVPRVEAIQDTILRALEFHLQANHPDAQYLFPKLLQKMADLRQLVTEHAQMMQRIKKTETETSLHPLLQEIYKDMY

[9] = target: T1, Free fatty acid receptor 1; assay: Agonist activity at human recombinant full-length Prolink-tagged GPR40 fused with EA-tagged beta-arrestin expressed in human HEK293 cells assessed as induction of beta-arrestin recruitment measured after 90 mins by beta-galactosidase based PathHunter assay; format: cell-based; method in brief: as §2
[10] = target: T1, Free fatty acid receptor 1; assay: Agonist activity at human recombinant full length GPR40 overexpressed in human HEK293 cells assessed as increase in intracellular calcium level measured over 3 mins by calcium 4 dye based FLIPR assay; format: functional, cell-based
Method in brief: (§4)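 HEK293 cells overexpressing hGPR40 (25K/well) were cultured overnight in DMEM/F12 with 0.2% FBS and geneticin. Compound was tested at 40 μM–0.1 nM final (20-point, 1% DMSO), and FLIPR fluorescence was read over 3 min.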

[11] = target: Free fatty acid receptor 1 (Rattus norvegicus) (UniProt Q8K3T4); assay: Agonist activity at Prolink-tagged rat GPR40 fused with EA-tagged beta-arrestin expressed in human U2OS cells assessed as induction of beta-arrestin recruitment measured after 90 mins by beta-galactosidase based PathHunter assay relative to control; format: cell-based; conditions: filed as agonist; method in brief: as §2
[12] = target: Free fatty acid receptor 1 (Mus musculus, UniProt Q76JU9); assay: Agonist activity at Prolink-tagged mouse GPR40 fused with EA-tagged beta-arrestin expressed in human U2OS cells assessed as induction of beta-arrestin recruitment measured after 90 mins by beta-galactosidase based PathHunter assay; format: cell-based; method in brief: as §2
[13] = target: T1, Free fatty acid receptor 1; assay: Agonist activity at human recombinant full length GPR40 overexpressed in human HEK293 cells assessed as increase in intracellular calcium level measured over 3 mins by calcium 4 dye based FLIPR assay relative to 100 uM linoleic acid; format: functional, cell-based; conditions: filed as agonist; method in brief: as §4
[14] = Protein binding in plasma (unknown origin) by equilibrium dialysis method; format: ADME, cell-free; conditions: human, read-out: PPB
Method in brief: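 Plasma protein binding measured by equilibrium dialysis.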

[15] = target: Free fatty acid receptor 1 (Mus musculus) (UniProt Q76JU9); assay: Agonist activity at Prolink-tagged mouse GPR40 fused with EA-tagged beta-arrestin expressed in human U2OS cells assessed as induction of beta-arrestin recruitment measured after 90 mins by beta-galactosidase based PathHunter assay relative to control; format: cell-based; conditions: filed as agonist; method in brief: as §2
Sequence of Free fatty acid receptor 1 (Mus musculus) (Q76JU9 whole entry, the tested form may be a part): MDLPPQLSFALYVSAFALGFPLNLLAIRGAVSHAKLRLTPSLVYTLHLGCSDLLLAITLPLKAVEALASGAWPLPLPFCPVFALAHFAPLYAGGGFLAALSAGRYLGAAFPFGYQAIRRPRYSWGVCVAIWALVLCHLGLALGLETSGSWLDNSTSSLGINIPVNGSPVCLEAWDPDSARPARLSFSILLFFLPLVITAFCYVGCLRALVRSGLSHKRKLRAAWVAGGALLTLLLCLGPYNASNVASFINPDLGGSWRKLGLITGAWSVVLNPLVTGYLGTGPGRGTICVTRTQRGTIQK

Sequence of Free fatty acid receptor 1 (Mus musculus, UniProt Q76JU9) (Q76JU9 whole entry, the tested form may be a part): as above
T1 sequence (O14842 whole entry): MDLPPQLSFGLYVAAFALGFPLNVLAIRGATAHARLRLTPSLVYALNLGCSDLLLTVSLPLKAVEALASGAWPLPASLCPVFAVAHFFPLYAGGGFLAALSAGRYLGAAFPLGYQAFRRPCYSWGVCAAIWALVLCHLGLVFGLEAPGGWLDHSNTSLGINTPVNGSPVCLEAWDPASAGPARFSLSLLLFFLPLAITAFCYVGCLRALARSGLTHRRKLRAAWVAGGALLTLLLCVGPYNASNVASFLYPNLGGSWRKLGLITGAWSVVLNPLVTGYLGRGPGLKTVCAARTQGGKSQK
Sequence of Free fatty acid receptor 1 (Rattus norvegicus, UniProt Q8K3T4) (Q8K3T4 whole entry, the tested form may be a part): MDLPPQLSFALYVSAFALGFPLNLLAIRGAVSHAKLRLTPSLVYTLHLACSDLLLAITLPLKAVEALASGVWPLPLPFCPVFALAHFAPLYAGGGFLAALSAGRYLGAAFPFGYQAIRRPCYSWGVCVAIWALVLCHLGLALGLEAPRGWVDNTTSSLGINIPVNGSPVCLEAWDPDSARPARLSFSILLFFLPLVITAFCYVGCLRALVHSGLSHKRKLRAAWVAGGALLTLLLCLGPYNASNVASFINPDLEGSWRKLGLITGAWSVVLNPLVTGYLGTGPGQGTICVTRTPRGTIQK
Sequence of Free fatty acid receptor 1 (Rattus norvegicus) (Q8K3T4 whole entry, the tested form may be a part): as above

SMILES	EC50 [1] [nM]	EC50 [2] [nM]	Ki [3] [nM]	Emax [4] [%]	Emax [5] [%]	Activity [6]	Activity [7]	Activity [8]	EC50 [9] [nM]	EC50 [10] [nM]	Emax [11] [%]	EC50 [12] [nM]	Emax [13] [%]	fraction unbound [14]	Emax [15] [%]
CC#C[C@@H](CC(=O)O)c1ccc(OCc2ncc(CN3CCC4(C=Cc5ccccc54)CC3)s2)cc1	12	23	130	129	117	inactive	inactive	inactive	84	2.8	109	7.2	63	< 0.01	115
CC#C[C@@H](CC(=O)O)c1ccc(OCc2ccc(CN3CCC4(C=Cc5ccccc54)CC3)c(F)c2)cc1	2.3	1.3	4	210	135	inactive	inactive	inactive	9.3	17	145	1.2	51	< 0.01	148
CC#C[C@@H](CC(=O)O)c1ccc(OCc2ccc(CN3CCC4(C=Cc5ccccc54)CC3)cc2)cc1F	14	16	13	156	118	inactive	inactive	inactive	36	18	115	5.6	60	< 0.01	120
CC#C[C@@H](CC(=O)O)c1ccc(OCc2ccc(CN3CCC4(CC3)CN(c3ccccc3)c3ccccc34)cc2)cc1	2.1	0.83	1.5	226	116	inactive	inactive	inactive	1.5	21	132	0.62	53	< 0.01	130
CC#C[C@@H](CC(=O)O)c1ccc(OCc2cnc(CN3CCC4(C=Cc5ccccc54)CC3)s2)cc1	5.2	11	120	129	114	inactive	inactive	inactive	170	4.4	114	3.8	62	< 0.01	127
CC#C[C@@H](CC(=O)O)c1ccc(OCc2sc(CN3CCC4(C=Cc5ccccc54)CC3)nc2C)cc1	72	100	100	97	100	inactive	inactive	inactive	520	17	73	18	53	< 0.01	97
CC#C[C@@H](CC(=O)O)c1ccc(OCc2ccc(CN3CCC4(C=Cc5ccccc54)CC3)c(C(F)(F)F)c2)cc1	1.9	1.1	1.1	255	132	inactive	inactive	inactive	1.1	20	135	0.83	55	< 0.01	146
CC#C[C@@H](CC(=O)O)c1ccc(OCc2ccc(CN3CCC4(CC3)CN(C(C)C)c3ccccc34)cc2)cc1	11	2.1	4.1	343	133	inactive	inactive	inactive	8.2	24	139	1.2	46	< 0.01	143
CC#C[C@H](CC(=O)O)c1ccc(OCc2ccc(CN3CCC4(C=Cc5ccccc54)CC3)cc2)cc1	360	120	310	166	95	inactive	inactive	inactive	540	2800	101	60	46	< 0.01	100
CC#C[C@@H](CC(=O)O)c1ccc(OCc2ccc(CN3CCC4(CC3)CC(=O)c3ccccc3O4)cc2)cc1	8.3	4.5	16	228	147	inactive	inactive	inactive	26	65	159	2.1	56	< 0.01	141
